Measured values as given in ChEMBL document CHEMBL1773052, “3-Trifluoromethylquinoxaline N,N'-dioxides as anti-trypanosomatid agents. Identification of optimal anti-T. cruzi agents and mechanism of action studies” (J Med Chem, 2011).
Active and inactive are the calls of the source. The calls are words filed in the database; no cut-off is given here.

Legend:
Trypanosoma cruzi [1] = assay: Inhibition of mitochondrial dehydrogenase activity in Trypanosoma cruzi Y epimastigotes at 20 uM up to 120 mins by MTT assay
Procedure, shortened: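 Y-strain epimastigotes, 10⁶ per well in 500 μL medium, treated with 20 μM compound at 28 °C, untreated wells as time-matched controls. At each time point cells counted, then MTT (50 μL of 5 mg/mL in PBS) added for 4 h. Stopped with acidic isopropanol, A570 read. Activity given as percent of untreated control.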

Trypanosoma cruzi [2] = assay: Antitrypanosomal activity against Trypanosoma cruzi CL Brener clone epimastigotes assessed as cell death after 2 days by MTT assay; format: functional; settings: 48 h, read-out: ID50 (the source's name)
Procedure, shortened: (§1)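 Parasites in exponential growth, in BHI-tryptose + 5% FBS for T. cruzi or RPMI + 5% FBS for L. braziliensis, 28 °C, 24-well plates. Compounds in DMSO; miltefosine in ethanol. 2-day exposure, two PBS-glucose (5.5 mM) washes, then MTT 0.4 mg/mL for 4 h at 28 °C. SDS-isopropanol lysis, OD read. Triplicates, six growth controls.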

[3] = Selectivity index, ratio of ID50 for mouse J774 cells to ID50 for Trypanosoma cruzi Tulahuen 2 epimastigotes; format: toxicity, cell-based; settings: J774 cells versus Trypanosoma cruzi Tulahuen 2 epimastigotes, read-out: Selectivity Index
Trypanosoma cruzi [4] = assay: Antitrypanosomal activity against Trypanosoma cruzi Y epimastigotes assessed as cell death after 2 days by MTT assay; format: functional; settings: 48 h, read-out: ID50 (the source's name); procedure, shortened: as §1
Trypanosoma cruzi [5] = assay: Antitrypanosomal activity against Trypanosoma cruzi Tulahuen 2 epimastigotes assessed as growth inhibition at 25 uM after 5 days relative to control; format: functional; settings: Tulahuen 2, 120 h, read-out: GI
Procedure, shortened: (§2)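 Epimastigotes grown axenically at 28 °C in BHI-tryptose + 5% FBS; a 10-day stationary culture was inoculated to 1 × 10⁶ cells/mL. Drug added from DMSO stock, final DMSO ≤0.4%, vehicle control. A600 read daily. PGI on day 5 corrects for day-0 absorbance, relative to control. […] Three independent experiments.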

Trypanosoma cruzi [6] = assay: Antitrypanosomal activity against Trypanosoma cruzi Colombiana epimastigotes assessed as cell death after 2 days by MTT assay; format: functional; settings: 48 h, read-out: ID50 (the source's name); procedure, shortened: as §1
Trypanosoma cruzi [7] = assay: Antitrypanosomal activity against Trypanosoma cruzi Tulahuen 2 epimastigotes assessed as growth inhibition after 5 days; format: functional; settings: Tulahuen 2, 120 h, read-out: ID50; procedure, shortened: as §2
Trypanosoma cruzi [8] = assay: Inhibition of mitochondrial dehydrogenase activity in Trypanosoma cruzi Y epimastigotes assessed as reduction of succinate excretion […] by NMR analysis
Trypanosoma cruzi [9] = assay: Antitrypanosomal activity against Trypanosoma cruzi Y epimastigotes assessed as cell death at 25 uM after 2 days by MTT assay relative to control; format: functional
Procedure, shortened: (§3)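 Epimastigotes of each strain taken in exponential growth in BHI-tryptose with 5% FBS, 1 mL per well. Compounds added from DMSO and kept 2 days at 28 °C. Cells washed twice and resuspended in PBS-glucose (5.5 mM), then given 0.4 mg/mL MTT for 4 h at 28 °C. Lysis in SDS-isopropanol, OD read. Triplicate wells, six growth controls. PCyt taken against control, corrected for medium-only wells.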

Trypanosoma cruzi [10] = assay: Inhibition of mitochondrial dehydrogenase activity in Trypanosoma cruzi Y epimastigotes assessed as reduction of acetate excretion at 5 uM […] by NMR analysis
Procedure, shortened: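 Y-strain epimastigotes treated 2 days with 5 μM compound, 5 mL then centrifuged at 1500g for 10 min at 4 °C. Parasite-free supernatant stored at −20 °C. Before NMR, 0.3 mL supernatant mixed with 0.1 mL DMF (10 mM, internal standard) and 0.1 mL D₂O. Excreted metabolites compared with parasite-free medium control, expressed relative to DMF. Three experiments.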

Trypanosoma cruzi [11] = assay: Antitrypanosomal activity against Trypanosoma cruzi Colombiana epimastigotes assessed as cell death at 25 uM after 2 days by MTT assay relative to control; format: functional; procedure, shortened: as §3
Trypanosoma cruzi [12] = assay: Antitrypanosomal activity against Trypanosoma cruzi CL Brener clone epimastigotes assessed as cell death at 25 uM after 2 days by MTT assay relative to control; format: functional; procedure, shortened: as §3
Leishmania braziliensis = assay: Antileishmanial activity against Leishmania braziliensis MHOM/BR/00/LTB300 promastigotes assessed as cell death after 2 days by MTT assay; format: functional; settings: MHOM/BR/00/LTB300, 48 h, read-out: ID50 (the source's name); procedure, shortened: as §1
Trypanosoma cruzi [13] = assay: Antitrypanosomal activity against Trypanosoma cruzi CL Brener clone trypomastigotes in parasite infected BALB/c mouse blood assessed as parasite lysis at 250 ug/ml after 24 hrs relative to control; format: functional
Procedure, shortened: (§4)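 Blood from BALB/c mice 7 days post-infection, taken by cardiac puncture into 3.8% sodium citrate (7:3). Compounds dissolved in DMSO, diluted in PBS to 100 or 250 μg/mL. 10 μL mixed with 100 μL infected blood (~10⁶ parasites/mL), in triplicate. Shaken 10 min at RT, held 4 °C for 24 h. Parasites counted by microscopy; gentian violet 250 μg/mL as standard.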

Trypanosoma cruzi [14] = assay: Antitrypanosomal activity against Trypanosoma cruzi CL Brener clone infected in BALB/c mouse assessed as reduction of parasitemia level at 10 mg/kg/day, po by ELISA; format: functional, organism-based
Procedure, shortened: (§5)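 Male BALB/c or Swiss albino mice, 30 days old, SPF, infected ip with 10³ blood trypomastigotes (CL Brener or Y). Oral dosing in PBS for 10 days. Controls: 10 mice on PBS; treated groups of 8. Tail-vein parasitemia weekly for 60 days, mortality recorded. Anti-T. cruzi antibodies measured by ELISA, run twice, at 30 and 60 or 90 days post-infection.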

Salmonella typhimurium [15] = assay: Mutagenic activity in Salmonella Typhimurium TA98 assessed as number of revertants at 0.005 to 15 ug/plate by Ames test in presence of S9 fraction; format: toxicity, organism-based; settings: salmonella enterica subsp. enterica serovar typhimurium
Procedure, shortened: (§6)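 Direct plate incubation with S. typhimurium TA98 on minimal glucose agar. Toxicity to the strain tested first; doses run in triplicate from DMSO solutions, DMSO as negative control. Metabolic activation with 500 μL Aroclor-treated mouse liver S9. Positive controls: 4-nitro-o-phenylenediamine 20.0 μg/plate without S9; 2-aminofluorene 10.0 μg/plate with S9. Revertants counted manually; mutagenic if ≥2-fold the negative control at two consecutive doses.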

Trypanosoma cruzi [16] = assay: Antitrypanosomal activity against Trypanosoma cruzi CL Brener clone infected in Swiss albino mouse assessed as increase of mouse survival days at 50 mg/kg/day, po relative to control; format: functional
Trypanosoma cruzi [17] = assay: Antitrypanosomal activity against Trypanosoma cruzi Y infected in Swiss albino mouse assessed as reduction of microbial antibody level at 10 to 30 mg/kg/day, po by Wilconxon test; format: functional, organism-based; procedure, shortened: as §5
Salmonella typhimurium [18] = assay: Mutagenic activity in Salmonella Typhimurium TA98 assessed as number of revertants at 0.005 to 15 ug/plate by Ames test in absence of S9 fraction; format: toxicity, organism-based; settings: salmonella enterica subsp. enterica serovar typhimurium; procedure, shortened: as §6
Trypanosoma cruzi [19] = assay: Antitrypanosomal activity against Trypanosoma cruzi Y infected in Swiss albino mouse assessed as reduction of parasitemia level at 10 to 30 mg/kg/day, po by ELISA; format: functional, organism-based; procedure, shortened: as §5
Trypanosoma cruzi [20] = assay: Antitrypanosomal activity against Trypanosoma cruzi CL Brener clone infected in Swiss albino mouse assessed as reduction of parasitemia level at 10 mg/kg/day, po after 55 days by ELISA; format: functional, organism-based; settings: in the assay text read “after 53 days” for “after 55 days”; procedure, shortened: as §5
Trypanosoma cruzi [21] = assay: Antitrypanosomal activity against Trypanosoma cruzi Y infected in Swiss albino mouse assessed as increase of mouse survival days at 30 mg/kg/day, po relative to control; format: functional
Trypanosoma cruzi [22] = assay: Antitrypanosomal activity against Trypanosoma cruzi CL Brener clone infected in BALB/c mouse assessed as increase of mouse survival days at 10 mg/kg/day, po relative to control; format: functional
[23] = Cytotoxicity against mouse J774 cells; format: cell-based; settings: read-out: ID50 (the source's name)
Trypanosoma cruzi [24] = assay: Antitrypanosomal activity against Trypanosoma cruzi CL Brener clone trypomastigotes in parasite infected BALB/c mouse blood assessed as parasite lysis at 100 ug/ml after 24 hrs relative to control; format: functional; procedure, shortened: as §4
Trypanosoma cruzi [25] = assay: Antitrypanosomal activity against Trypanosoma cruzi CL Brener clone infected in Swiss albino mouse assessed as increase of mouse survival days at 10 mg/kg/day, po relative to control; format: functional
Trypanosoma cruzi [26] = assay: Antitrypanosomal activity against Trypanosoma cruzi Y infected in Swiss albino mouse assessed as increase of mouse survival days at 10 mg/kg/day, po relative to control; format: functional

| Structure (SMILES) | inhibition (Trypanosoma cruzi [1]) | IC50 (Trypanosoma cruzi [2]) | selectivity ratio [3] | IC50 (Trypanosoma cruzi [4]) | inhibition of growth at 25 µM (Trypanosoma cruzi [5]) | IC50 (Trypanosoma cruzi [6]) | IC50 (Trypanosoma cruzi [7]) | Activity (Trypanosoma cruzi [9]) | Activity (Trypanosoma cruzi [11]) | Activity (Trypanosoma cruzi [12]) | IC50 (Leishmania braziliensis) | Activity (Trypanosoma cruzi [13]) | further results |
| --- | --- | --- | --- | --- | --- | --- | --- | --- | --- | --- | --- | --- | --- |
| CC1CS(=O)(=O)CCN1/N=C/c1ccc([N+](=O)[O-])o1 (stereo not drawn) [NIFURTIMOX] | inactive | 4.9 µM | 41 | 9.7 µM | 100% | 3.4 µM | 7.7 µM |  |  |  |  |  |  |
| Cc1c(Sc2ccccc2)[n+]([O-])c2cc(Cl)c(Cl)cc2[n+]1[O-] | Active | < 1 µM |  | 2.9 µM | 93% | 1.7 µM | 6.5 µM | 100% | 100% | 98% | 1.4 µM |  | inhibition (Trypanosoma cruzi [8]): Active; inhibition (Trypanosoma cruzi [10]): Active |
| Cc1c(C(=O)Nc2ccccc2)[n+]([O-])c2ccccc2[n+]1[O-] |  |  |  |  | 10% |  |  | 0% | 24% | 32% | > 50 µM |  |  |
| CN(C)c1ccc(C(=C2C=CC(=[N+](C)C)C=C2)c2ccc(N(C)C)cc2)cc1.[Cl-] [GENTIAN VIOLET] |  |  |  |  |  |  |  |  |  |  |  | 100% |  |
| Cc1c(C(=O)c2ccccc2)[n+]([O-])c2cc(F)c(F)cc2[n+]1[O-] |  | 16.2 µM |  | 18.3 µM | 92% | 4.5 µM | 4.2 µM | 89% | 98% | 92% | 20.4 µM |  |  |
| O=C(c1ccccc1)c1c(C(F)(F)F)[n+]([O-])c2cc(F)c(F)cc2[n+]1[O-] | Active | 1.1 µM | 11.4 | 1.8 µM | 100% |  | 0.7 µM | 100% | 100% | 96% | 1.3 µM | 84% | Activity (Trypanosoma cruzi [14]): Active; Activity (Salmonella typhimurium [15]): Non-toxic; survival at 50 mg/kg/day (Trypanosoma cruzi [16]): 100%; Activity (Trypanosoma cruzi [17]): Active; Activity (Salmonella typhimurium [18]): Non-toxic; Activity (Trypanosoma cruzi [19]): Active; Activity (Trypanosoma cruzi [20]): Active; survival at 30 mg/kg/day (Trypanosoma cruzi [21]): 87.5%; survival at 10 mg/kg/day (Trypanosoma cruzi [22]): 100%; CC50 [23]: 8 µM; Activity (Trypanosoma cruzi [24]): 63%; survival at 10 mg/kg/day (Trypanosoma cruzi [25]): 100%; survival at 10 mg/kg/day (Trypanosoma cruzi [26]): 100% |
